These results are taken from ChEMBL document CHEMBL1255198, “Expanding the diversity of allosteric bcr-abl inhibitors” (J Med Chem, 2010).

A short description of experiment [1]: Cytotoxicity against mouse BA/F3 cells. The format is cell-based. Conditions: BaF3. The essentials: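 Parental IL-3-dependent murine Ba/F3 cells grown at 37 °C, 5% CO₂ in RPMI 1640 with 10% FBS, 1% L-glutamine and 10% WEHI-conditioned medium as IL-3 source. Growth after 48 h read by CellTiter-Glo luminescence.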
Experiment [2] is described as follows: Inhibition of Bcr-Abl E255K mutant in mouse BA/F3 cells assessed as cell growth inhibition. Conditions: BaF3.

Regarding `CC(C)Cn1cc(-c2cc(Nc3ccc(OC(F)(F)F)cc3)ncn2)cn1`, the EC50 in experiment [1] is over 10 µM. On the same count and under the same terms, for `COCCCNC(=O)CCn1ccc2c(Nc3ccc(OC(F)(F)F)cc3)ncnc21` the value was over 10 µM; for `FC(F)(F)Oc1ccc(Nc2cc(-c3ccnc4[nH]ccc34)ncn2)cc1`, 6.85 µM. Still for that read-out and setting: for `CCn1ncc2c(Nc3ccc(OC(F)(F)F)cc3)ncnc21` the value was over 10 µM.

`NC(=O)c1ccccc1-c1cc(Nc2ccc(OC(F)(F)F)cc2)ncn1` registered an EC50 in experiment [1] of over 10 µM. Still for that read-out and setting: for `NC(=O)c1ccc(-c2cc(Nc3ccc(OC(F)(F)F)cc3)ncn2)cc1` the value was over 10 µM; for `NC(=O)c1cccc(Nc2cc(Nc3ccc(OC(F)(F)F)cc3)ncn2)c1`, over 10 µM. For the compound `O=C(c1cc2c(Nc3ccc(OC(F)(F)F)cc3)ncnc2s1)N1CCNCC1`, in experiment [1], the EC50 turned out to be 4.07 µM. The same measure, in the same setting: the result for `CN(c1ccc(OC(F)(F)F)cc1)c1cc(-c2ccncc2)ncn1` reads over 10 µM. `FC(F)(F)Oc1ccc(Nc2cc(-c3cnn(Cc4cccnc4)c3)ncn2)cc1` came in with a concentration for a half-maximal effect (EC50) in experiment [1] of over 10 µM. Same read-out and setting: the result for `FC(F)(F)Oc1ccc(Nc2ncnc3c2cnn3Cc2ccncc2)cc1` reads over 10 µM; that for `NS(=O)(=O)c1cccc(-c2cc(Nc3ccc(OC(F)(F)F)cc3)ncn2)c1`, over 10 µM. `FC(F)(F)Oc1ccc(Nc2cc(-c3ccc4[nH]ccc4c3)ncn2)cc1` displayed an EC50 in experiment [1] of over 10 µM. On the same count and under the same terms, for `FC(F)(F)Oc1ccc(Nc2ncnc3nn(Cc4cccnc4)cc23)cc1` the value was over 10 µM; for `OCCn1cc2c(Nc3ccc(OC(F)(F)F)cc3)ncnc2n1`, over 10 µM. In experiment [1], `FC(F)(F)Oc1cccc(Nc2cc(NCCN3CCOCC3)ncn2)c1` came in with an EC50 of over 10 µM. Turning to `NC(=O)c1cccc(-c2cc(Nc3ccc(OC(F)(F)F)cc3)ncn2)c1`, the EC50 in experiment [2] was 0.6 µM; in experiment [1] it was over 10 µM. In experiment [1], `FC(F)(F)Oc1ccc(Nc2ncnc(NCCN3CCOCC3)n2)cc1` had an EC50 of over 10 µM. Same read-out and setting: for `NC(=O)c1cccc(Oc2cc(Nc3ccc(OC(F)(F)F)cc3)ncn2)c1` the value was over 10 µM; for `Cc1nn(C)c(C)c1-c1cc(Nc2ccc(OC(F)(F)F)cc2)ncn1`, over 10 µM. Same read-out and setting: the result for `FC(F)(F)Oc1ccc(Nc2ncnc3[nH]ncc23)cc1` reads over 10 µM; that for `NC(=O)CCn1ccc2c(Nc3ccc(OC(F)(F)F)cc3)ncnc21`, over 10 µM. Still for that read-out and setting: for `FC(F)(F)Oc1ccc(Nc2cc(NCCN3CCOCC3)ncn2)cc1` the value was over 10 µM; for `Cn1ccc2c(Nc3ccc(OC(F)(F)F)cc3)ncnc21`, over 10 µM. Take `NS(=O)(=O)c1ccc(-c2cc(Nc3ccc(OC(F)(F)F)cc3)ncn2)cc1`: the EC50 in experiment [2] is 0.31 µM; in experiment [1], over 10 µM. As for `FC(F)(F)Oc1ccc(-c2cc(NCCN3CCOCC3)ncn2)cc1`, the EC50 in experiment [1] is over 10 µM.

In turn, `O=C(c1cc2c(Nc3ccc(OC(F)(F)F)cc3)ncnc2s1)N1CCC(O)CC1` came in with an EC50 in experiment [1] of over 10 µM. On the same count and under the same terms, for `Cc1c(NCCN2CCOCC2)ncnc1Nc1ccc(OC(F)(F)F)cc1` the value was over 10 µM; for `NC(=O)Cn1cc2c(Nc3ccc(OC(F)(F)F)cc3)ncnc2n1`, over 10 µM. Still for that read-out and setting: the result for `FC(F)(F)Oc1ccc(Nc2ncnc3c2cnn3Cc2cccnc2)cc1` reads over 10 µM; that for `Cc1nc(-c2cc(Nc3ccc(OC(F)(F)F)cc3)ncn2)cs1`, over 10 µM. For the compound `FC(F)(F)Oc1ccc(Nc2cc(NCCCN3CCOCC3)ncn2)cc1`, the EC50 in experiment [1] was over 10 µM. The compound `Cc1c(-c2cc(Nc3ccc(OC(F)(F)F)cc3)ncn2)cnn1-c1ccccc1` registered an EC50 in experiment [1] of over 10 µM.

Regarding `FC(F)(F)Oc1ccc(Nc2cc(N3CCOCC3)ncn2)cc1`, the EC50 in experiment [1] was over 10 µM. Consider `FC(F)(F)c1ccc(Nc2cc(-c3ccncc3)ncn2)cc1`, for which the EC50 in experiment [1] is over 10 µM. Turning to `FC(F)(F)Oc1ccc(Nc2cc(-c3cn[nH]c3)ncn2)cc1`, the EC50 is 0.52 µM in experiment [2] and over 10 µM in experiment [1]. Regarding `FC(F)(F)Oc1ccc(Nc2ncnc3c2cnn3CC2CCOC2)cc1` (stereo not drawn), the EC50 in experiment [1] is over 10 µM. Consider `CC(C)(C)n1ncc2c(Nc3ccc(OC(F)(F)F)cc3)ncnc21`, for which the EC50 worked out at 0.5 µM in experiment [2] and 7.3 µM in experiment [1]. In experiment [1], `COC(=O)c1cc2c(Nc3ccc(OC(F)(F)F)cc3)ncnc2s1` displayed an EC50 of over 10 µM. `O=C(O)c1cc2c(Nc3ccc(OC(F)(F)F)cc3)ncnc2s1` registered an EC50 in experiment [1] of over 10 µM. Still for that read-out and setting: for `CCn1cc2c(Nc3ccc(OC(F)(F)F)cc3)ncnc2n1` the value was over 10 µM; for `Cc1ccc(C(=O)Nc2cccc(C(F)(F)F)c2)cc1NC(=O)c1cc2c(Nc3ccc(OC(F)(F)F)cc3)ncnc2s1`, 8.9 µM. Regarding `CN1CCN(C(=O)c2cc3c(Nc4ccc(OC(F)(F)F)cc4)ncnc3s2)CC1`, the values for the EC50 in experiment [2] and in experiment [1] were 1.33 µM and 2.69 µM, respectively.

Turning to `FC(F)(F)Oc1ccc(Nc2ncnc3c2ccn3CCN2CCOCC2)cc1`, the results for the EC50 in experiment [2] and in experiment [1] were 1.22 µM and over 10 µM, respectively. `CN(c1ccc(OC(F)(F)F)cc1)c1cc(NCCN2CCOCC2)ncn1` displayed a half-maximal effective concentration (EC50) in experiment [1] of over 10 µM. Same read-out and setting: the result for `FC(F)(F)Oc1ccc(Nc2cc(-n3ccnc3)ncn2)cc1` reads over 10 µM. The same measure, in the same setting: the result for `FC(F)(F)Oc1ccc(CNc2cc(NCCN3CCOCC3)ncn2)cc1` reads over 10 µM.

With `FC(F)(F)Oc1ccc(Nc2ccnc(NCCN3CCOCC3)n2)cc1`, the EC50 in experiment [1] was over 10 µM. Still for that read-out and setting: for `FC(F)(F)Oc1ccc(Nc2ncnc3nn(C4CCCCC4)cc23)cc1` the value was over 10 µM; for `CS(=O)(=O)c1cccc(-c2cc(Nc3ccc(OC(F)(F)F)cc3)ncn2)c1`, over 10 µM. Still for that read-out and setting: the result for `COc1ccc(Nc2cc(-c3ccncc3)ncn2)cc1` reads over 10 µM.

In experiment [1], `COc1ccc(Nc2cc(NCCN3CCOCC3)ncn2)cc1` came in with an EC50 of over 10 µM.

`O=C(c1cccc(-c2cc(Nc3ccc(OC(F)(F)F)cc3)ncn2)c1)N1CCOCC1` registered an EC50 in experiment [1] of over 10 µM. On to `CCNC(=O)c1cc2c(Nc3ccc(OC(F)(F)F)cc3)ncnc2s1`, for which, in experiment [1], the EC50 is over 10 µM. Consider `Cn1cc(-c2cc(Nc3ccc(OC(F)(F)F)cc3)ncn2)cn1`, for which the EC50 in experiment [1] was over 10 µM.

As to `CS(=O)(=O)Nc1ccc(-c2cc(Nc3ccc(OC(F)(F)F)cc3)ncn2)cc1`, the EC50 in experiment [2] was determined as 0.36 µM; in experiment [1] it was 2.21 µM. For the compound `O=C(NCCN1CCOCC1)c1cccc(-c2cc(Nc3ccc(OC(F)(F)F)cc3)ncn2)c1`, the EC50 in experiment [1] was over 10 µM.

Take `FC(F)(F)Oc1ccc(Nc2ncnc3c2cnn3C2CCCCC2)cc1`: a half-maximal effect in experiment [1] (EC50) was put at 9.3 µM. In the case of `COc1ccc(Cn2ccc3c(Nc4ccc(OC(F)(F)F)cc4)ncnc32)cc1`, the EC50 in experiment [1] is over 10 µM.

Take `O=C(NCCO)c1cc2c(Nc3ccc(OC(F)(F)F)cc3)ncnc2s1`: in experiment [1], the EC50 was over 10 µM. For `Nc1cccc(-c2cc(Nc3ccc(OC(F)(F)F)cc3)ncn2)c1`, the EC50 in experiment [1] is over 10 µM.

In turn, `NC(=O)Cn1ncc2c(Nc3ccc(OC(F)(F)F)cc3)ncnc21` showed an EC50 in experiment [1] of 3.3 µM.

Regarding `O=C(NCCO)c1cccc(-c2cc(Nc3ccc(OC(F)(F)F)cc3)ncn2)c1`, the results for the EC50 in experiment [2] and in experiment [1] were 0.58 µM and over 10 µM, respectively. In turn, `FC(F)(F)Oc1ccc(Nc2ncnc3c2cnn3Cc2ccccc2)cc1` yielded an EC50 in experiment [1] of over 10 µM. Same read-out and setting: for `FC(F)(F)c1ccc(Nc2cc(NCCN3CCOCC3)ncn2)cc1` the value was over 10 µM. For `OCCn1ncc2c(Nc3ccc(OC(F)(F)F)cc3)ncnc21`, the results for the EC50 in experiment [2] and in experiment [1] were 1.61 µM and over 10 µM, respectively.

With `CNC(=O)c1cccc(-c2cc(Nc3ccc(OC(F)(F)F)cc3)ncn2)c1`, the EC50 in experiment [1] is over 10 µM. Same read-out and setting: for `Fc1ccc(Nc2cc(-c3ccncc3)ncn2)cc1` the value was over 10 µM; for `CCCn1cc2c(Nc3ccc(OC(F)(F)F)cc3)ncnc2n1`, over 10 µM; for `NC(=O)c1ccc(Cn2ncc3c(Nc4ccc(OC(F)(F)F)cc4)ncnc32)cc1`, over 10 µM.

For `CCCn1ncc2c(Nc3ccc(OC(F)(F)F)cc3)ncnc21`, it took 6.6 µM to reach a half-maximal effect in experiment [1] (EC50). The same measure, in the same setting: for `Cc1nc(C)c(Cn2ncc3c(Nc4ccc(OC(F)(F)F)cc4)ncnc32)s1` the value was over 10 µM; for `FC(F)(F)Oc1ccc(Oc2cc(NCCN3CCOCC3)ncn2)cc1`, over 10 µM.

The compound `FC(F)(F)Oc1ccc(Nc2cc(-c3cccc4[nH]ccc34)ncn2)cc1` registered an EC50 in experiment [1] of 3.79 µM. `O=C(c1cc2c(Nc3ccc(OC(F)(F)F)cc3)ncnc2s1)N1CCN(N2CCCC2)CC1`: the midpoint of the response in experiment [1], the EC50, lay at 5.77 µM. With `FC(F)(F)Oc1ccc(Nc2ncnc3nn(Cc4ccccc4)cc23)cc1`, in experiment [1], the EC50 was over 10 µM. The compound `FC(F)(F)Oc1ccc(Nc2cncc(NCCN3CCOCC3)n2)cc1` gave an EC50 in experiment [1] of over 10 µM.

In experiment [1], `OCc1cc2c(Nc3ccc(OC(F)(F)F)cc3)ncnc2s1` yielded an EC50 of over 10 µM. Same read-out and setting: for `FC(F)(F)c1ccc(Nc2cc(-c3ccncc3)ncn2)cn1` the value was over 10 µM; for `FC(F)(F)Oc1ccc(Nc2cc(-c3ccncc3)ncn2)cc1`, over 10 µM; for `Cc1nc(NCCN2CCOCC2)cc(Nc2ccc(OC(F)(F)F)cc2)n1`, 1.11 µM. On the same count and under the same terms, the result for `FC(F)(F)Oc1ccc(Nc2nccc(NCCN3CCOCC3)n2)cc1` reads over 10 µM; that for `FC(F)(F)Oc1ccc(Nc2ncnc3[nH]ccc23)cc1`, over 10 µM.

Regarding `FC(F)(F)Oc1ccc(Nc2ccc(NCCN3CCOCC3)nn2)cc1`, in experiment [1], the EC50 was over 10 µM.
